The results in this text go back to ChEMBL document CHEMBL4346663, “N-Cinnamoylanthranilates as human TRPA1 modulators: Structure-activity relationships and channel binding sites” (Eur J Med Chem, 2019).

The nature of data set [1]: Dissociation constant, pKa of the compound at pH 7.4. Format: physicochemical.
Data set [2] addresses T1, Transient receptor potential cation channel subfamily A member 1 (Homo sapiens, UniProt O75762). Kind of data set: Antagonist activity at human TRPA1 expressed in HEK293 cells assessed as increase in calcium influx at 3 uM incubated for 10 mins prior to CA challenge by Fluo-4-AM dye based fluorescence assay […]. Format: cell-based. More on the design: scale not given: the % may be the effect or the level left.

Data set [3] has as its target T1, Transient receptor potential cation channel subfamily A member 1. In words: Agonist activity at human TRPA1 expressed in HEK293 cells assessed as increase in calcium influx at 3 uM by Fluo-4-AM dye based fluorescence assay relative to calcimycin. Format: cell-based. In a few lines: (§1)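 Stably transfected hTRPA1- or hTRPM8-HEK293 cells on poly-D-lysine plates for 48 h, loaded with Fluo-4AM (2 µM, 45 min, dark, room temperature), in isotonic HEPES buffer pH 7.4. FlexStation 240 s run: 20 s baseline, compound added, calcimycin added at 180 s. ΔRFU expressed as % calcimycin, DMSO-subtracted. Screening N = 3. Dose-response curves fitted for logEC50 (N = 3 in duplicate or triplicate).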

The target in data set [4] is T2, Transient receptor potential cation channel subfamily M member 8 (Homo sapiens, UniProt Q7Z2W7). In words: Antagonist activity at human TRPM8 expressed in HEK293 cells assessed as increase in calcium influx at 3 uM incubated for 10 mins prior to WS5 challenge by Fluo-4-AM dye based fluorescence assay relative to WS5. Further details: scale not given: the % may be the effect or the level left. In kind it is cell-based. In a few lines:
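hTRPM8-HEK293 cells loaded with Fluo-4AM (2 µM, 45 min). Test compound pre-incubated 10 min before WS5 standard agonist. FlexStation fluorescence at 485/538 nm. ΔRFU given as % of WS5 response after DMSO vehicle subtraction. N = 3. IC50 from dose-response curves.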

Data set [5] has as its target T1, Transient receptor potential cation channel subfamily A member 1. In words: Agonist activity at human TRPA1 in WI38 cells assessed as increase in calcium influx by Fluo-4-AM dye based fluorescence assay. Format: cell-based.
Data set [6] shares this target. In words: Agonist activity at human TRPA1 expressed in HEK293 cells assessed as increase in calcium influx by Fluo-4-AM dye based fluorescence assay. In kind it is cell-based. In a few lines: as §1
The test system of data set [7] is Transient receptor potential cation channel subfamily A member 1 (Homo sapiens), O75762 [F944A]. In words: Agonist activity at human TRPA1 Phe944Ala mutant expressed in HEK293 cells assessed as Ca2+ influx at 10 uM by fluorescence assay. Format: cell-based. In a few lines: (§2)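 HEK293 cells stably expressing hTRPA1 point mutants (C621A, F909A or F944A), single-cell cloned under G418 selection. Cells plated on poly-D-lysine for 48 h, loaded with Fluo-4AM 2 µM for 45 min at room temperature. FlexStation read (ex 485/em 538 nm): 20 s baseline, compound added, calcimycin added at 180 s. Response expressed as % calcimycin from ΔRFU, vehicle-subtracted, and compared with wild-type hTRPA1 cells.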
Sequence of Transient receptor potential cation channel subfamily A member 1 (Homo sapiens), O75762 [F944A] (O75762 whole entry F944A): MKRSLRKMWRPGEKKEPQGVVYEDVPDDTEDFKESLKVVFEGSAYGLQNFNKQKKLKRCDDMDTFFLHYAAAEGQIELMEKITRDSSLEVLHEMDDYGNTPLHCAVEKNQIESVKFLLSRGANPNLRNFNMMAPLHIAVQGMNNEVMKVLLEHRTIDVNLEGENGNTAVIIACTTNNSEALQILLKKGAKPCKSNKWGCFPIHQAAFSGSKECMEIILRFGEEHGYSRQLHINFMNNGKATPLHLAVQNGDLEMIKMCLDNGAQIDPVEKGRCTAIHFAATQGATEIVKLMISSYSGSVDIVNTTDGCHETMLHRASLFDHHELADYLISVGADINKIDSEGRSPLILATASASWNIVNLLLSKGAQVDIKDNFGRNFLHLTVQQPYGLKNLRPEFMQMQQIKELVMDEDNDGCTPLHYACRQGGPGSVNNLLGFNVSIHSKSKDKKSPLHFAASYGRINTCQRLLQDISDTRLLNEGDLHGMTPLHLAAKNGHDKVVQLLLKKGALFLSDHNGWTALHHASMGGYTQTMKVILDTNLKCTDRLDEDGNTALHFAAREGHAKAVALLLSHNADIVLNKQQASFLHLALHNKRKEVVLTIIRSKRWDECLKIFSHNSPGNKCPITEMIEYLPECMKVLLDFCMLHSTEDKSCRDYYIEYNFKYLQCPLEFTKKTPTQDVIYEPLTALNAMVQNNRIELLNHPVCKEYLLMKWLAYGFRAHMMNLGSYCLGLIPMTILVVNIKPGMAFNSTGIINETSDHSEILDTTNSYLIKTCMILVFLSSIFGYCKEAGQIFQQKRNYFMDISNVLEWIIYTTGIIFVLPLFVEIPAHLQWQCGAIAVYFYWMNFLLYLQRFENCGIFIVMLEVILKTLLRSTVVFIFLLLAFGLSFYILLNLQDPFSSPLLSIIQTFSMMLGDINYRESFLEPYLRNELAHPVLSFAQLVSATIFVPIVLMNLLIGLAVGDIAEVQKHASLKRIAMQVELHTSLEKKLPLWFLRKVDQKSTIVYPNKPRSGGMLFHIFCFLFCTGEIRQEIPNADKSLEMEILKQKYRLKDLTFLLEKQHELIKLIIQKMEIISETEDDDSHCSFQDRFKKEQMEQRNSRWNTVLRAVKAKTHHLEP

In data set [8] the test system is Transient receptor potential cation channel subfamily A member 1 (Homo sapiens), O75762 [F909A]. In words: Agonist activity at human TRPA1 Phe909Ala mutant expressed in HEK293 cells assessed as Ca2+ influx at 10 uM by fluorescence assay. In kind it is cell-based. In a few lines:
as §2

For data set [9] the test system is unchanged. In words: Antagonist activity at human TRPA1 Phe909Ala mutant expressed in HEK293 cells assessed as Ca2+ influx at 100 uM by fluorescence assay. Format: cell-based. In a few lines:
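hTRPA1 F909A or F944A mutant HEK293 stable clones, loaded with Fluo-4AM (2 µM, 45 min, room temperature). Compound pre-incubated 10 min before the standard agonist was added. FlexStation fluorescence (485/538 nm). ΔRFU normalized to the standard agonist response set at 100 %, after DMSO vehicle subtraction.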

The target of data set [10] is T1, Transient receptor potential cation channel subfamily A member 1. In words: Antagonist activity at human TRPA1 expressed in HEK293 cells assessed as inhibition of CA-induced increase in calcium influx incubated for 10 mins prior to CA addition by Fluo-4-AM dye based fluorescence assayy. In kind it is cell-based.
The test system of data set [11] is Transient receptor potential cation channel subfamily A member 1 (Homo sapiens), O75762 [F909A]. In words: Agonist activity at human TRPA1 Phe909Ala mutant expressed in HEK293 cells assessed as Ca2+ influx at 30 uM by fluorescence assay. In kind it is cell-based. In a few lines:
as §2

For data set [12], the target named is T2, Transient receptor potential cation channel subfamily M member 8. In words: Agonist activity at human TRPM8 expressed in HEK293 cells assessed as increase in calcium influx at 3 uM by Fluo-4-AM dye based fluorescence assay relative to calcimycin. In kind it is cell-based. In a few lines: as §1
Data set [13] has as its system Transient receptor potential cation channel subfamily A member 1 (Homo sapiens), O75762 [F909A]. In words: Agonist activity at human TRPA1 Phe909Ala mutant expressed in HEK293 cells assessed as Ca2+ influx at 100 uM by fluorescence assay. In kind it is cell-based. In a few lines:
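HEK293 cells stably expressing hTRPA1 point mutants, made by FuGENE 6 transfection, G418 (0.5 mg ml-1) selection and single-cell cloning, grown in DMEM with 25 mM HEPES, 10% FBS and geneticin. Ca2+ influx was read by Fluo dye fluorescence at room temperature, with calcimycin added at the end. Response was ΔRFU as % of calcimycin, with the DMSO vehicle subtracted.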

Data set [14] relates to Transient receptor potential cation channel subfamily A member 1 (Homo sapiens), O75762 [F944A]. Kind of data set: Agonist activity at human TRPA1 Phe944Ala mutant expressed in HEK293 cells assessed as Ca2+ influx at 30 uM by fluorescence assay. In kind it is cell-based. In a few lines: as §2

Calls of active or inactive are those of the source. The rule behind the calls is not given here.

T2 sequence (Q7Z2W7 whole entry, looked up): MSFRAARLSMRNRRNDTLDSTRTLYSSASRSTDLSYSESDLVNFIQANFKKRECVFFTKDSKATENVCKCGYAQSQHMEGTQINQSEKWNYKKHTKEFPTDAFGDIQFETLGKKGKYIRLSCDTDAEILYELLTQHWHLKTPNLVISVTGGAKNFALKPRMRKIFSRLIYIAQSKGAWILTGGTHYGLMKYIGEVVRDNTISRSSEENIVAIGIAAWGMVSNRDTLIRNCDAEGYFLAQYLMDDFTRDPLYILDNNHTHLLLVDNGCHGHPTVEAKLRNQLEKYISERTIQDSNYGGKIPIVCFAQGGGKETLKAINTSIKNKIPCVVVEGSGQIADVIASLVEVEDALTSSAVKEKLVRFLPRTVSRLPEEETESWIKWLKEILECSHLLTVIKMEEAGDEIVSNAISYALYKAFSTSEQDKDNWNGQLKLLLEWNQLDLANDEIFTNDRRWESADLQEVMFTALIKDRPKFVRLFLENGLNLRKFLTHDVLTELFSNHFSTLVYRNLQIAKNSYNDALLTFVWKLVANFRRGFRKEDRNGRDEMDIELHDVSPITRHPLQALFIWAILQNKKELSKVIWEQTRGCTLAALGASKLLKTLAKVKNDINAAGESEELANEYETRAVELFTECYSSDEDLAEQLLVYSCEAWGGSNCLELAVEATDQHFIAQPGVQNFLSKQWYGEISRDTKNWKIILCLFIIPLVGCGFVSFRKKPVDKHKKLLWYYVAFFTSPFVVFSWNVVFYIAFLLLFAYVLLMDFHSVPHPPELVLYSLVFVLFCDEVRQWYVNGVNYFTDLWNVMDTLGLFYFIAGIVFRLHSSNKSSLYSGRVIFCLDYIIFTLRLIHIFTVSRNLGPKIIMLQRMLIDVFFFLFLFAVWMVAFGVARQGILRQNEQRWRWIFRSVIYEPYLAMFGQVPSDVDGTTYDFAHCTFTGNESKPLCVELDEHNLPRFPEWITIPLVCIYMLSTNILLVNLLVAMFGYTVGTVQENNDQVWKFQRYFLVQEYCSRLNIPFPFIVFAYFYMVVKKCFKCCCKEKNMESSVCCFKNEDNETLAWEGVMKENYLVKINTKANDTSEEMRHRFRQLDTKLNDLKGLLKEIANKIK
Sequence of Transient receptor potential cation channel subfamily A member 1 (Homo sapiens), O75762 [F909A] (O75762 whole entry F909A): as the sequence (O75762 whole entry F944A) above, with F909A, A944F counted along it
T1 sequence (O75762 whole entry): as the sequence (O75762 whole entry F944A) above, with A944F counted along it

As to `COC(=O)c1ccccc1NC(=O)/C(C)=C/c1ccccc1`, in [1], the pKa (as a rule, the pH at which an ionisable group is half protonated) came out at 13.9. Also, the Activity amounted to 73% in [2], 49% in data set [3] and 30% in data set [4].
With `O=C(O)c1ccccc1Nc1cccc(C(F)(F)F)c1` [FLUFENAMIC ACID], the results for the EC50 in [5], in data set [6] (read-out: EC50) and in [6] (read-out: pEC50 (converted)) were 24 µM, 7 to 57 µM and 6.92 µM, respectively. Further, the outcome in data set [7] was inactive. Moreover, the outcome in data set [8] was Active.
For `CC(C)c1ccc(NC(=O)Cn2cnc3c2c(=O)n(C)c(=O)n3C)cc1`, the result in data set [9] was Active. Moreover, the IC50 (commonly the concentration at which inhibition is half-maximal) in data set [10] is 18 µM.
As to `O=C(O)Cc1ccccc1Nc1c(Cl)cccc1Cl` [DICLOFENAC], the EC50 in data set [5] was 210 µM; in data set [6] (read-out: EC50) it was 56 µM; in [6] (read-out: pEC50 (converted)), 63.1 µM. The outcome in data set [11] was Active.
`COC(=O)c1ccccc1NC(=O)/C=C/c1ccccc1`: the pKa in [1] amounted to 13.9. For the same molecule, the outcome in data set [2] and in data set [12] was inactive. For the same molecule, the Activity amounted to 22% in data set [3] and 61% in data set [4].
Take `Cc1ccc(C(C)C)c(O)c1`: the outcome in [13] was Active.
On to `CCCCCc1ccc(/C=C/C(=O)Nc2ccccc2C(=O)O)cc1`, for which the result in data set [11], in data set [8] and in [14] was Active. Also, the EC50 in data set [6] (read-out: EC50) came to 28 µM. Also, the outcome in data set [7] was inactive.
In turn, `COC(=O)c1ccccc1NC(=O)/C(=C/c1ccccc1)c1ccccc1` registered a pKa in data set [1] of 13.9. Moreover, the Activity in data set [2] worked out at 51%; in data set [3] it was 63%; in data set [12], 23%; in [4] it was 48%.
`Cc1cccc(Nc2ccccc2C(=O)O)c1C` [MEFENAMIC ACID]: the EC50 in [5] was 61 µM; in data set [6] (read-out: EC50) it was 16 µM. The outcome in data set [11] was Active.
For the molecule `NC(=O)c1cccc(-c2cccc(OC(=O)NC3CCCCC3)c2)c1` [URB-597], in data set [6] (read-out: EC50), the EC50 came to 0.1 µM. For the same molecule, the result in [13] was Active.
